Reference: ChEMBL document CHEMBL4308830, “Design, Synthesis, and Characterization of 4-Undecylpiperidine-2-carboxamides as Positive Allosteric Modulators of the Serotonin (5-HT) 5-HT2C Receptor” (J Med Chem, 2018)
The source made the active and inactive calls.

Experiments:
Rattus norvegicus [1] = assay: Increase in WAY163909-induced suppression of spontaneous locomotor activity in Sprague-Dawley rat assessed as reduction in total vertical activity at 5 mg/kg, ip cotreated with WAY163909 at 15 mins post 5-HT2C antagonist SB242084 treatment measured for 30 mins; format: functional, organism-based
Method in brief: (§1)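 Rats (n = 9–10/group) received SB242084 (1 mg/kg ip) or vehicle (8% 2-hydroxypropyl-β-cyclodextrin) 15 min before ip WAY163909 (1 mg/kg) plus compound (5 mg/kg). They were placed in monitors immediately; ambulations and vertical activity were totalled over 30 min. Analysis: ANOVA with Bonferroni comparisons.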

[2] = target: T1, 5-hydroxytryptamine receptor 2C (Homo sapiens) (UniProt P28335); assay: Positive allosteric modulation of human 5-HT2CR expressed in CHO cells assessed as increase in 5-HT-induced intracellular calcium release at 0.000001 to 1 uM preincubated for 15 mins followed by 5-HT addition by calcium-4 dye based FLIPR assay; format: functional, cell-based
T1 sequence (whole entry): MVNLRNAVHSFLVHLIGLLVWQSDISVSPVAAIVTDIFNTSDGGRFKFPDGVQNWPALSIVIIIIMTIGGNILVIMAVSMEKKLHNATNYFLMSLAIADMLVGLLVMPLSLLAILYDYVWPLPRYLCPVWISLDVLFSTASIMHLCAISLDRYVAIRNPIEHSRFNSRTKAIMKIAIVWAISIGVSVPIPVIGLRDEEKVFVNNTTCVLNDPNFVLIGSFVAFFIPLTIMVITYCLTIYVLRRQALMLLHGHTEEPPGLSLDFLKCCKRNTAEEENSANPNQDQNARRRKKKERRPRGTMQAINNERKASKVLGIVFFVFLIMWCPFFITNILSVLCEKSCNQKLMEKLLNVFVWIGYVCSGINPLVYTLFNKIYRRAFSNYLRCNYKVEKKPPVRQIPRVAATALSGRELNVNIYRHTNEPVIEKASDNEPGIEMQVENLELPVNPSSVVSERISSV
Method in brief: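 CHO cells stably expressing human unedited (INI) 5-HT2CR, passages 6–16, grown at 37 °C in medium with 5% FBS and hygromycin. Plated cells were serum-starved 3 h, then loaded 60 min at 37 °C plus 15 min at room temperature with Calcium 4 dye and 2.5 mM probenecid in HBSS pH 7.4. Compound (1 pM, 1 nM, 1 μM) was added 15 min before 5-HT (10 pM–10 μM), and fluorescence peak height was read.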

[3] = AUC (0 to infinity) in Sprague-Dawley rat at 5 mg/kg, iv administered as single dose; format: ADME, organism-based; parameters: dose 5 mg/kg, time infinity, route intravenous; conditions: in vivo
Rattus norvegicus [4] = assay: Drug discrimination in WAY163909-trained Sprague-Dawley rat assessed as increase in WAY163909-appropriate lever responding at 0.5 mg/kg, ip co-treated with WAY163909 15 mins prior to test relative to control; format: functional
Method in brief: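 Water-restricted male Sprague–Dawley rats were trained to discriminate WAY163909 (0.75 mg/kg ip, 15 min pretreatment) from saline under FR20, to a criterion of ≥80% correct for 10 sessions. Test doses were given ip 15 min before test: compound alone (0.125–1.0 mg/kg) or compound 0.5 mg/kg plus WAY163909 0.5 mg/kg. Read-out was % drug-lever responding; only rats completing FR20 within 15 min were counted.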

Rattus norvegicus [5] = assay: Suppression of spontaneous locomotor activity in Sprague-Dawley rat assessed as reduction in total vertical activity at 5 mg/kg, ip administered as single dose measured for 30 mins; format: functional, organism-based
Method in brief: (§2)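 Male Sprague–Dawley rats naive to activity monitors (n = 7–8/group) received saline (1 mL/kg ip) or compound (0.5, 1 or 5 mg/kg ip) immediately before testing. Ambulations and vertical counts were taken in 5 min bins for 90 min and totalled over the first 30 min. Analysis: one-way ANOVA with Dunnett's comparisons to vehicle.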

[6] = target: T1, 5-hydroxytryptamine receptor 2C (Homo sapiens); assay: Positive allosteric modulation of human 5-HT2CR expressed in CHO cells assessed as 5-HT-induced intracellular calcium release at 1 nM preincubated for 15 mins followed by 5-HT addition by calcium-4 dye based FLIPR assay (reference value: 100%); format: functional, cell-based
Method in brief: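 CHO cells stably expressing human unedited INI 5-HT2CR were plated, serum-starved 3 h, then loaded with Calcium 4 dye plus 2.5 mM probenecid (60 min 37 °C, then 15 min RT). Compound (1 nM) was added; the read after this addition gave intrinsic agonism. 5-HT (10 pM–10 μM) followed 15 min later. FLIPR-TETRA: 10 s baseline, 1 s reads for 120 s after compound and 360 s after 5-HT. Emax came from 4-parameter fits, ≥3 biological replicates in triplicate.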

[7] = target: 5-hydroxytryptamine receptor 2A (Homo sapiens, UniProt P28223); assay: Positive allosteric modulation of human 5-HT2AR expressed in CHO cells assessed as increase in 5-HT-induced intracellular calcium release at 0.000001 to 1 uM preincubated for 15 mins followed by 5-HT addition by calcium-4 dye based FLIPR assay; format: cell-based
Method in brief: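 Human 5-HT2AR-CHO cells, same calcium assay: Calcium 4 dye with probenecid. Compound (1 pM, 1 nM, 1 μM) was given 15 min before a 5-HT concentration–response (10 pM–10 μM). Peak fluorescence was fit by 4-parameter regression.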

[8] = Volume of distribution at steady state in Sprague-Dawley rat at 5 mg/kg, iv administered as single dose; format: ADME, organism-based; conditions: in vivo
[9] = target: 5-hydroxytryptamine receptor 1D (Homo sapiens) (UniProt P28221); assay: Displacement of [3H]-GR125743 from recombinant human 5-HT1DR expressed in HEKT cell membranes at 10 uM after 90 mins by scintillation counting method relative to control
[10] = Oral bioavailability in Sprague-Dawley rat at 10 mg/kg administered as single dose; format: ADME, organism-based; conditions: in vivo
Rattus norvegicus [11] = assay: Suppression of spontaneous locomotor activity in Sprague-Dawley rat assessed as reduction in total ambulation at 5 mg/kg, ip administered as single dose measured for 30 mins; format: functional, organism-based; method in brief: as §2
[12] = Clearance in Sprague-Dawley rat at 5 mg/kg, iv administered as single dose; format: ADME, organism-based; conditions: in vivo
5-HT2B receptor = 5-HT2B receptor (Homo sapiens, UniProt P41595); assay: Displacement of [3H]-LSD from recombinant human 5-HT2BR expressed in HEK cell membranes at 10 uM after 90 mins by scintillation counting method relative to control; conditions: probe [3H]-LSD
Rattus norvegicus [13] = assay: Increase in WAY163909-induced suppression of spontaneous locomotor activity in Sprague-Dawley rat assessed as reduction in total ambulation at 5 mg/kg, ip cotreated with WAY163909 at 15 mins post 5-HT2C antagonist SB242084 treatment measured for 30 mins; format: functional, organism-based; method in brief: as §1
[14] = target: 5-hydroxytryptamine receptor 5A (Homo sapiens) (UniProt P47898); assay: Displacement of [3H]-LSD from recombinant human 5-HT5AR expressed in Flp-IN CHO cell membranes at 10 uM after 90 mins by scintillation counting method relative to control
[15] = Terminal half life in Sprague-Dawley rat at 10 mg/kg, po administered as single dose; format: ADME, organism-based; conditions: in vivo
[16] = target: 5-hydroxytryptamine receptor 7 (Homo sapiens) (UniProt P34969); assay: Displacement of [3H]-LSD from recombinant human 5-HT7R expressed in HEK cell membranes at 10 uM after 90 mins by scintillation counting method relative to control
5-hydroxytryptamine receptor 7 (Homo sapiens), sequence (P34969 whole entry): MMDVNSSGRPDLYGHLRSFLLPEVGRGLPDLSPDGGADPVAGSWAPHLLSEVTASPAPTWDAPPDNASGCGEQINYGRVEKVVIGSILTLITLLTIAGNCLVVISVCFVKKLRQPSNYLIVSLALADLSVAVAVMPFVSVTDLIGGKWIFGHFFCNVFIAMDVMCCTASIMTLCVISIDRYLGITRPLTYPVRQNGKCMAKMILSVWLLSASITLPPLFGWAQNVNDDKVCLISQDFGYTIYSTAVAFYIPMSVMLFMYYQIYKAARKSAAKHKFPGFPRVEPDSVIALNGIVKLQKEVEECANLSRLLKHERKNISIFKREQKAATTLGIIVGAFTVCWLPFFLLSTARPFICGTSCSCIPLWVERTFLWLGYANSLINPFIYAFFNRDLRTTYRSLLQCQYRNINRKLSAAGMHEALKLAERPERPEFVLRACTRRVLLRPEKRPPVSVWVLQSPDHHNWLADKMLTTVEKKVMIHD

5-hydroxytryptamine receptor 2A, sequence (P28223 whole entry): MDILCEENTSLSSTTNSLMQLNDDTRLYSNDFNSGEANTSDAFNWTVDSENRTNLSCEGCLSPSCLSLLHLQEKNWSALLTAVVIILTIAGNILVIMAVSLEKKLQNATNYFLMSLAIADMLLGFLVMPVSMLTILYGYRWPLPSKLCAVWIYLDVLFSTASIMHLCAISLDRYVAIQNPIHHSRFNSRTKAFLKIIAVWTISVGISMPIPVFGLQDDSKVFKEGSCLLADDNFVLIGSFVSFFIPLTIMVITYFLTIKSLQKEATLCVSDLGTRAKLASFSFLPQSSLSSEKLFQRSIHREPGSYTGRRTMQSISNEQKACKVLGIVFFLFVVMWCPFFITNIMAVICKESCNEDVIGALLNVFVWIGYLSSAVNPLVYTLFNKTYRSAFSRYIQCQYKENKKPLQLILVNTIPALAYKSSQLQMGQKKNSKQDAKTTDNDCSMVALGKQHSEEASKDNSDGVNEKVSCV
5-HT2B receptor, sequence (P41595 whole entry): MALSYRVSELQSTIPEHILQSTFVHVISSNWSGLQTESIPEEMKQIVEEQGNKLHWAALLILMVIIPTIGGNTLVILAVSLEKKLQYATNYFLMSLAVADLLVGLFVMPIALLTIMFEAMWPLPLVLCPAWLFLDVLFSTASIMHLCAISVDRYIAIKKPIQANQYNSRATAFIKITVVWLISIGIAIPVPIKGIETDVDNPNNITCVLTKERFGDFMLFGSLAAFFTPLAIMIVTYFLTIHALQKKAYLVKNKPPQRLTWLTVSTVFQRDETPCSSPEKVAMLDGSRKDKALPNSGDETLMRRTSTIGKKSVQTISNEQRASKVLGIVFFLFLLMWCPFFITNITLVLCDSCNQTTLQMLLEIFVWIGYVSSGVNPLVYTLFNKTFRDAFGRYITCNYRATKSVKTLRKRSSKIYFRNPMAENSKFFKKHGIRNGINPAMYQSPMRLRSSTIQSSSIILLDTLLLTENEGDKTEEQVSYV
5-hydroxytryptamine receptor 5A (Homo sapiens), sequence (P47898 whole entry): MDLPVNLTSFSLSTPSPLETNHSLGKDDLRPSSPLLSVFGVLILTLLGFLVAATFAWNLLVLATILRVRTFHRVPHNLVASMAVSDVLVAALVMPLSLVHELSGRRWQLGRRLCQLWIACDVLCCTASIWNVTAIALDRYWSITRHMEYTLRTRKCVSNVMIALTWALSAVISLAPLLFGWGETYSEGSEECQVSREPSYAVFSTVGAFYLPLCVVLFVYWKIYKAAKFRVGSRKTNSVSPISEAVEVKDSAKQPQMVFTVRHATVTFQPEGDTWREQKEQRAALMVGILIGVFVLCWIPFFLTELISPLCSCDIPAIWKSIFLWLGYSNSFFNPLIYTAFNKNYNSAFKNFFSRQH
5-hydroxytryptamine receptor 1D (Homo sapiens), sequence (P28221 whole entry): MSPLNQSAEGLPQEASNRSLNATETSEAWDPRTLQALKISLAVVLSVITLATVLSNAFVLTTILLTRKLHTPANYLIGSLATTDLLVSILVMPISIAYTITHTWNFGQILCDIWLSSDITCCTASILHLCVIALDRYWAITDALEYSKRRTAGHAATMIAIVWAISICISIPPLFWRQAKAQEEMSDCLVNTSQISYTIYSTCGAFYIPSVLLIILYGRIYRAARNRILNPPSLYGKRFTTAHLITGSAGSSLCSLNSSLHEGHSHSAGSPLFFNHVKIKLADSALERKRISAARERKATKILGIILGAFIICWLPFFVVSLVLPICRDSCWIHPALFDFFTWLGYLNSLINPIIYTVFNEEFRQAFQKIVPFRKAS

CCCCCCCCCCC[C@@H]1CCN[C@H](C(=O)NCC(O)CO)C1 (relative stereo)
Activity (Rattus norvegicus [1]): Active | Activity [2]: Active | AUC [3]: 939 ng·h/mL | Activity (Rattus norvegicus [4]): 95% | Activity (Rattus norvegicus [5]): Active | Emax [6]: 123% | Activity [7]: Not Active | Vdss [8]: 35.07 L/kg | inhibition [9]: 5.5% | F [10]: 39.1% | Activity (Rattus norvegicus [11]): Active | CL [12]: 89.5 mL/min/kg | inhibition at 1.5 h, 10 µM (5-HT2B receptor): 15.1% | Activity (Rattus norvegicus [13]): inactive | inhibition [14]: 17.2% | beta t1/2 [15]: 5.82 h | inhibition [16]: 26.8%
